Compound activity as filed in PubChem BioAssay.
Only some compounds are listed: those with a hit (about 2.4% of all), similar ones and a draw of the others.
HKDC1 inhibitor = inhibitors of human hexokinase HKDC1; Q2TB90; recombinant HKDC1, G6PDH/diaphorase resazurin coupled fluorescence; inhibition, % at 20 µM; 340,000 compounds, 0.16% hits;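 active means inhibition above about 35% when tested at 20 µM, limit read from the data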;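 further: plate controls were DMSO wells with enzyme for no effect and DMSO wells lacking enzyme for full effect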
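Test system: recombinant HKDC1 (HK5) hexokinase enzyme, produced in-house; Amount: enzyme 5 µg/mL final; Buffer or medium: Tris pH 8.0 buffer with MgCl2, Tween-20, BSA, BME; Reagent: glucose and ATP substrates; Doses: 20 µM test compound, 1% DMSO; Incubation: 90 min reaction incubation at room temperature, dark; Detection: resorufin fluorescence at 613 nm.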
SUMO HTRF inh = SUMOylation inhibition. P63279. HTRF SUMOylation assay, SAE1/SAE2 + UBC9, in vitro. inhibition, % at 35 µM. 290,000 compounds, 0.36% hits. AID 2006; in the data active means inhibition above about 50%, passing the limit was not always enough
Target sequence (P63279 whole entry, looked up): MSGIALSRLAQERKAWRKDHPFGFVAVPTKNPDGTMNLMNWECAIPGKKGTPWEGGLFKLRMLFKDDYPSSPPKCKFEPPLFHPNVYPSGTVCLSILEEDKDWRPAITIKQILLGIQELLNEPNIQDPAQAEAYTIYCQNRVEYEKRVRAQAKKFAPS
A3G deaminase = blocks human APOBEC3G single-stranded DNA deamination; Q9HC16; recombinant A3G, ssDNA deamination FAM/TAMRA fluorescence; inhibition, % at 20 µM; 330,000 compounds, 0.28% hits; AID 493012;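 active means inhibition of at least 40% at 20 µM, with no more than 30% in the related APOBEC3A deaminase screen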;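 further: plate controls were DMSO wells with A3G for no effect and wells lacking A3G enzyme for full effect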
Target sequence (Q9HC16 whole entry, looked up): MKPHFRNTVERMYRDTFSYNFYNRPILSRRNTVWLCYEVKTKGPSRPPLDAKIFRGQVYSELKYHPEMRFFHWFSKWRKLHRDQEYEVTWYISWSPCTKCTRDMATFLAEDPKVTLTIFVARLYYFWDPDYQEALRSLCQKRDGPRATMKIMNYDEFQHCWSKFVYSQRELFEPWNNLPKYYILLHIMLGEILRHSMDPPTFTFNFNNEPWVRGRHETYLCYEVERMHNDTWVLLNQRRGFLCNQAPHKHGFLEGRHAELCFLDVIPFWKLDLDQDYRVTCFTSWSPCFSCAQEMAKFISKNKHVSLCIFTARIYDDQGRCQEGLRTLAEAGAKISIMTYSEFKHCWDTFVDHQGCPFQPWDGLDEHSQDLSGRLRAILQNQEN
A3A deaminase = human APOBEC3A DNA deaminase inhibition. recombinant A3A, FAM/TAMRA ssDNA deamination fluorescence. inhibition, % at 20 µM. 330,000 compounds, 0.41% hits;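 active means at least 40% inhibition at 20 µM here, with at most 30% in a related deaminase screen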;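 further: plate controls were A3A with DMSO for no effect and wells lacking A3A enzyme for full effect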
PfGluPho inh = PfG6PD (Plasmodium falciparum) enzyme inhibition | AID 504690 | 350,000 compounds, 0.78% hits | PfGluPho enzyme, NADPH resazurin-diaphorase fluorescence | inhibition, % at 20 µM;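 active means inhibition reaching at least a set limit at 20 µM in the primary screen, cut at about 59% in these data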;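 further: 0% = DMSO wells with substrate and 100% = DMSO wells lacking glucose-6-phosphate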
M18AAP inhibitor = blocks P. falciparum M18 aspartyl aminopeptidase | recombinant PfM18AAP, H-Glu-NHMec fluorogenic cleavage | inhibition, % at 7.35 µM | 290,000 compounds, 1.2% hits | AID 1822;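 active means inhibition above the campaign mean inhibition over all tested compounds plus 3 SD, cut at about 28% in these data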;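 further: 0% = plate median of test compound wells and 100% = 2 mM ZnCl2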
PfGluPho conf = PfG6PD inhibition, single-dose confirmed; shares compounds with PfGluPho inh; inhibition, % at 20 µM; recombinant PfGluPho, NADPH-diaphorase-resazurin fluorescence; 2,400 compounds, 34% hits;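 active means inhibition of at least 50% at 20 µM in any single replicate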;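 further: 0% = DMSO with substrate and 100% = DMSO lacking glucose-6-phosphate substrate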
Diaph ctr 10uM = inhibits diaphorase or oxidizes, flagging false PfG6PD hits; AID 504862; 820 compounds, 39% hits; diaphorase-coupled resazurin reduction, fluorescence, NADPH 10 uM; inhibition, % at 20 µM; shares compounds with PfGluPho inh;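 active means average inhibition reaching 50% or more with the compound at 20 µM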;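 further: resorufin red fluorescence formed as diaphorase reduces resazurin using NADPH; 0% = DMSO with enzyme and 100% = DMSO without enzyme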
Diaphorase 30uM = inhibits diaphorase or oxidizes, flagging false PfG6PD hits | shares compounds with PfGluPho inh | Diaphorase/resazurin coupled assay, resorufin fluorescence, 30 uM NADPH | inhibition, % at 20 µM | 820 compounds, 29% hits | AID 504863;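 active means inhibition averaging 50% or more, tested at 20 µM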;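 further: 0% = DMSO with enzyme and 100% = DMSO wells lacking diaphorase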
* marks the source's active call; other numbers are inactive results; ? = inconclusive; . = not tested or not shown.

SMILES	HKDC1 inhibitor	SUMO HTRF inh	A3G deaminase	A3A deaminase	PfGluPho inh	M18AAP inhibitor	PfGluPho conf	others
O=C(c1ccc2c(c1)N(Cc1ccccc1)C(=O)c1ccccc1S2)N1CCCC1	-3	6	-1	3	102*	6	72*	Diaph ctr 10uM=62*;Diaphorase 30uM=63*
NC(=S)NNc1cc(Cl)cc(Cl)c1	-3	34	4	2	71*	10	14
CC(OC(=O)C12CCC(=O)N1c1ccccc1S2)C(=O)Nc1cccc(Cl)c1 (stereo unspecified)	-1	.	-9	-4	1	.	.
O=C(CCCc1ccccc1)NC1CCSC1=O (stereo unspecified)	-2	-24	-4	-1	-8	5	.
S=C(NCCCc1ccccc1)Nc1ccccc1Cl	-4	-11	-7	-3	11	0	.
COc1cccc(C(=O)Nc2nnc(S(=O)(=O)N(C)Cc3ccc(F)cc3)s2)c1	0	1	2	0	80*	-7	48
Cc1ccc(S(=O)(=O)Nc2ccccc2N2CCOCC2)cc1	-7	-9	-7	0	62*	8	39
Cc1ccccc1-c1ccc(C(=O)Nc2cccc(F)c2)o1	2	3	-5	1	69*	-1	-3
Cc1ccc(NC(=O)c2cccc(S(=O)(=O)N3CCCC3)c2)nc1	-6	.	-2	17	8	.	.
O=c1c2cn[nH]c2nc(SCc2ccc3c(c2)OCCO3)n1-c1ccccc1	1	-13	-1	4	1	4	.
CC(C)c1ccc(NC(=O)c2ccc(Br)o2)cc1	2	-11	-5	0	81*	4	31
c1csc(-c2nc3nc4ccccc4nc3n2Cc2ccc3c(c2)OCO3)c1	9	-4	1	0	72*	6	35
COc1cc(CN2CCSCC2)c([N+](=O)[O-])cc1OC	-5	8	-6	-6	20	26	.
COc1ccc(CCNC(=O)CCS(=O)(=O)c2ccc3c(c2)NC(=O)C(C)S3)cc1OC (stereo unspecified)	-5	2	-1	0	-3	4	.
NC(=S)N/N=C/c1ccc(-n2nncc2-c2ccc(Cl)cc2)cc1	8	11	-11	-4	73*	4	22
CN(C)S(=O)(=O)c1cccc(NC(=S)Nc2cccc3cnccc23)c1	11	99*	.	.	69*	10	8
O=S(=O)(Nc1ccc(N2CCOCC2)cc1)c1ccc2ccccc2c1	-7	0	-2	7	8	4	.
CCOc1ccc(N=C2NN=C(c3cc(C)n(CC4CCCO4)c3C)CS2)cc1 (stereo unspecified)	-17	7	-10	-4	29	10	.
COc1ccccc1CNc1ccc(N2CCCCC2)cc1	-9	11	-5	-6	66*	8	33
CC1=C(n2nnc([N+](=O)[O-])n2)C(c2cccnc2)C(C#N)=C(N)O1 (stereo unspecified)	21	5	-11	-3	84*	0	79*	Diaph ctr 10uM=48;Diaphorase 30uM=49
COc1ccc(-n2c(C)cc(C(=O)NC3CCCCC3)c2C)cc1	-5	6	-9	-4	71*	-8	38
COc1ccc(NC(=O)c2ccc(OC(F)F)cc2)cc1Cl	0	2	-6	-1	85*	-13	2
C=C(C)c1cccc(C(C)(C)NC(=O)NCCCN2CCCC2=O)c1	-10	12	-8	-5	-16	-4	.
O=C(COC(=O)CSc1ccc([N+](=O)[O-])cc1)NCCCc1ccccc1	9	5	-4	-3	66*	-6	-9
COc1cc(CNc2ccc(N3CCOCC3)cc2)cc(Br)c1OC	-2	3	-7	-4	23	7	.
SMILES	HKDC1 inhibitor	SUMO HTRF inh	A3G deaminase	A3A deaminase	PfGluPho inh	M18AAP inhibitor	PfGluPho conf	others
Cc1ccc(C2NC(c3ccc(C)cc3)C(C)C(=NO)C2C)cc1 (stereo unspecified)	0	4	-10	-3	2	-14	.
COc1ccc(NC(=O)n2ncc3c(C)cccc32)cc1	2	25	-1	2	69*	1	20
CC1CC(C)CN(S(=O)(=O)c2ccc(C(C)(C)C)cc2)C1 (stereo unspecified)	-7	-15	-7	1	-15	16	.
COc1ccc(NC(=O)c2ccc3[nH]c(C)c(C)c3c2)cc1	-1	-19	-2	-2	68*	8	28
COc1ccc(-c2cc(-c3ccccc3)nc(-c3ccc4c(c3)NC(=O)CO4)c2)cc1	0	-3	-5	-1	6	-11	.
Nc1ccc2c(c1)C(=O)C(=O)c1ccccc1-2	2	?	16	6	108*	12	89*	Diaph ctr 10uM=77*;Diaphorase 30uM=90*
Cc1ccc(-c2c(C(=O)N/N=C/c3cccc(Cl)c3)nnn2-c2nonc2N)cc1	2	8	-1	0	145*	3	110*	Diaph ctr 10uM=99*;Diaphorase 30uM=84*
O=C(O)c1ccccc1O	-3	-34	-3	-1	-2	4	.
Cc1cccc(C(=O)Nc2nnc(COc3ccccc3)s2)c1	-12	3	-9	-1	-7	5	.
COc1cc(C(=O)ON=C2C=C(C)C(=O)C(C)=C2)cc(OC)c1OC	-6	6	-6	-3	80*	-11	64*	Diaph ctr 10uM=-1;Diaphorase 30uM=8
O=C(/C=C/c1cccs1)Nc1nc(-c2ccccc2)cs1	-3	-5	2	3	9	-2	.
COC(=O)c1ccc(CN(C)S(=O)(=O)c2ccc(C)cc2)o1	4	14	-4	0	0	.	.
Cc1ccc(C(=O)c2coc3ccc(O)c(Cl)c23)cc1	5	13	-6	-5	63*	6	27
COCCNC(=O)CSc1nc2cc3c(cc2c(=O)n1CCCC(=O)NCCc1ccc(OC)c(OC)c1)OCO3	-7	-20	-4	-7	2	5	.
CCN(CC)c1ccc(/C=C2\CCC(/C=C(/C#N)C(=O)Nc3ccccc3F)=C2N2CCOCC2)cc1	18	.	.	.	70*	.	-14
N#CC1=C(N)Oc2c(O)cc3ccccc3c2C1c1ccsc1 (stereo unspecified)	-2	18	-11	-2	92*	8	69*	Diaph ctr 10uM=64*;Diaphorase 30uM=50
Cc1cc(Nc2ccc(C)c(Cl)c2)nc(N2CCOCC2)n1	-2	4	-1	0	66*	0	8
